Article PMC2292217 (The Journal of Experimental Medicine, 2008)

How the values were obtained:
[1] = tested on: mice; settings: cited from earlier work
[2] = tested on: peritoneal MΦs (PMΦs); assay: MΦ activation assay: LPS/IFN-γ–induced inflammatory cytokine expression; assay type: cell-based, mouse (C57BL/6); settings: for Antiinflammatory activity in the MΦ activation assay (in words): PMΦs, peptides 0.1 pM–100 nM, LPS/IFN-γ 15 h
[3] = tested on: C57Bl6/J mice; assay: Zymosan-induced peritonitis; assay type: in vivo, mouse; settings: for Protection in vivo as judged by neutrophil and monocyte levels (in words): same dose and time as C15 (0.32 ng/kg i.p. 1 h before zymosan), 4 h
Procedure, shortened: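 C57BL6/J mice received test peptide i.p. (8 pg/mouse, ∼0.32 ng/kg, in 500 μl) or PBS, either 1 h before or 2 h after 10 μg zymosan A i.p. Peritoneal lavage with PBS-3 mM EDTA was done at 2–48 h. Cells were counted, Fc-blocked, stained for 7/4 and Ly-6G, and typed by FACS: neutrophils 7/4high Ly-6Ghigh, monocytes 7/4high Ly-6Glow. Six to eight mice per treatment.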

[4] = tested on: ChemR23−/− PMΦs; assay: MΦ chemotaxis assay with ChemR23 KO MΦs; assay type: cell-based, mouse; settings: MΦs from ChemR23−/− mice, 4 h migration
[5] = tested on: ChemR23−/− PMΦs; assay: MΦ activation assay in MΦs from ChemR23−/− mice; assay type: cell-based, mouse; settings: 0.1–1 pM, 1 h pretreatment, LPS/IFN-γ 15 h; ELISA
[6] = tested on: Bio-Gel–elicited peritoneal cells from ChemR23 KO mice; assay: Calcium flux in ChemR23 KO cells; assay type: cell-based, mouse; settings: Fura-PE3/AM
[7] = tested on: wild-type Bio-Gel–elicited peritoneal cells; assay: Calcium flux in wild-type cells; assay type: cell-based, mouse; settings: Fura-PE3/AM
Procedure, shortened: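 Cells from mice 4 d after Bio-Gel elicitation were suspended at 10^7 cells/ml in HBSS with CaCl2/MgCl, 0.5% BSA and 10 mM Hepes. They were loaded with 2 μM Fura-PE3/AM for 45 min at room temperature, then washed twice. 3 × 10^6 cells were added to prewarmed 37°C buffer in a cuvette. After at least 60 s, fluorescence was recorded at excitation 340/380 nm and emission 510 nm.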

[8] = tested on: MΦs; assay: Cell viability, MTS assay; assay type: cell-based, mouse; settings: MTS assay (Promega)
[9] = tested on: peritoneal MΦs (PMΦs); assay: MΦ chemotaxis assay; assay type: cell-based, mouse; settings: 25 ng/ml, positive control, 4 h; mean ± SEM, n = 4 independent experiments
Procedure, shortened: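 Bio-Gel-elicited peritoneal MΦs (4 × 10^5) from wild-type or ChemR23−/− mice were placed on 8-μm-pore membranes in RPMI/25 mM Hepes/0.1% BSA. They migrated 4 h toward test peptide, 25 ng/ml RANTES (positive control) or serum-free medium. For Gαi blockade, cells were pretreated 30 min with 200 ng/ml PTX. Migrated nuclei were formalin-fixed, DAPI-stained and imaged, with ≥3 replicate wells per treatment. Migration index = treatment threshold area ÷ serum-free area; n = 4 experiments.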

[10] = 0.32 ng/kg i.p. 1 h before zymosan, lavage fluid at 4 h
[11] = time course, 8 pg/mouse i.p. 1 h before zymosan, 4 h after zymosan, FACS
[12] = classically activated PMΦs, quantitative RT-PCR normalized to HPRT

Molecule: CC[C@@H](O)/C=C/C=C\C[C@@H](O)/C=C/C=C/C=C\[C@@H](O)CCCC(=O)O [RvE1, resolvin E1]
- Reduction of PMN numbers in peritoneal exudates ([1]; 300 ng/mouse i.p. (12 μg/kg)): up to 25%

Molecule: C[C@@H]1C[C@H]2[C@@H]3CCC4=CC(=O)C=C[C@]4(C)[C@@]3(F)[C@@H](O)C[C@]2(C)[C@@]1(O)C(=O)CO [dexamethasone]
- Suppression of monocyte and neutrophil influx ([1]; 30 μg/mouse (1.2 mg/kg)): 50%

Molecule: AGEDPHGYALPGQAA [C15-M]
- Antiinflammatory activity in the MΦ activation assay (in words) [2]: devoid of antiinflammatory activity
- Protection in vivo as judged by neutrophil and monocyte levels (in words) [3]: not protective

Molecule: AGEDPHGYFLPGQFA [C15]
- Effect at 4 pg/mouse (in words) ([3]; 4 pg/mouse (∼0.16 ng/kg) i.p., 4 h after zymosan): significant antiinflammatory effects
- Decrease in monocyte recruitment, C15 post-zymosan ([3]; 8 pg i.p. 2 h after zymosan, 4 h after zymosan): 42%
- Peritoneal monocyte levels, C15 post-zymosan ([3]; 8 pg i.p. 2 h after zymosan, lavage 4 h after zymosan, zymosan alone 0.69 × 10^6): 0.42 × 10^6 cells
- Peritoneal neutrophil numbers, C15 post-zymosan ([3]; 8 pg i.p. 2 h after zymosan, lavage 4 h after zymosan, zymosan alone 1.9 × 10^6): 0.83 × 10^6 cells
- Reduction of peritoneal IL-1β expression [3, 10]: 67%
- Reduction of peritoneal IL-6 expression [3, 10]: 67%
- Reduction of peritoneal JE expression [3, 10]: 59%
- Reduction of peritoneal KC expression [3, 10]: 38%
- Reduction of peritoneal TNF-α expression [3, 10]: 51%
- Rate of monocyte influx ([3]; 2–4 h after zymosan, 8 pg/mouse i.p. pretreatment, zymosan alone 0.51 × 10^6): 0.18 × 10^6 cells/h
- Magnitude of peak neutrophilia relative to zymosan-challenged mice ([3]; time course, 8 pg/mouse i.p. 1 h before zymosan): ~50%
- Suppression of neutrophil infiltration, 2 h ([3]; time course, 8 pg/mouse i.p. 1 h before zymosan, 2 h after zymosan, FACS): 50%
- Suppression of monocyte levels, 4 h [3, 11]: 63%
- Suppression of neutrophil infiltration, 4 h [3, 11]: 66%
- Suppression of monocyte levels, 8 h ([3]; time course, 8 pg/mouse i.p. 1 h before zymosan, 8 h after zymosan, FACS): 61%
- Suppression of neutrophil infiltration, 24 h ([3]; time course, 8 pg/mouse i.p. 1 h before zymosan, 24 h after zymosan, FACS): 50%
- Suppression of monocyte levels, 48 h ([3]; time course, 8 pg/mouse i.p. 1 h before zymosan, 48 h after zymosan, FACS): 64%
- Peak peritoneal neutrophil number ([3]; time course, 8 pg/mouse i.p. 1 h before zymosan, zymosan alone 1.25 × 10^6): 0.62 × 10^6 cells
- Chemotactic effect in ChemR23 KO MΦs (in words) [4]: completely ablated
- Suppression of proinflammatory mediator production by ChemR23 KO MΦs (in words) [5]: unable to suppress

Molecule: ELSETQRRSLQVALEEFHK [N19]
- Antiinflammatory activity in the MΦ activation assay (in words) [2]: devoid of antiinflammatory activity

Molecule: FSRALRTK [C8]
- Antiinflammatory activity in the MΦ activation assay (in words) [2]: no detectable antiinflammatory activity

Molecule: GLFHDQAGPPAGYEF [C15-S]
- Antiinflammatory activity in the MΦ activation assay (in words) [2]: devoid of antiinflammatory activity
- Protection in vivo as judged by neutrophil and monocyte levels (in words) [3]: not protective

Molecule: KPECTIKPNGRRRKCLACIK [M20]
- Antiinflammatory activity in the MΦ activation assay (in words) [2]: devoid of antiinflammatory activity

Molecule: PHGYFLPGQFA [C11]
- Antiinflammatory activity in the MΦ activation assay (in words) [2]: devoid of antiinflammatory activity

Molecule: RALRTK [C6]
- Antiinflammatory activity in the MΦ activation assay (in words) [2]: no detectable antiinflammatory activity

Molecule: fMLP [reference compound]
- Chemotactic effect in ChemR23 KO MΦs (in words) [4]: unaffected

B1: Chemerin: recombinant murine chemerin (R&D Systems), chemotactic protein that binds ChemR23 (protein, UniProt Q9DD06 21-156, looked up)
Retinoic acid receptor …: EPELSETQRRSLQVALEEFHKHPPVQLAFQEIGVDRAEEVLFSAGTFVRLEFKLQQTNCPKKDWKKPECTIKPNGRRRKCLACIKMDPKGKILGRIVHCPILKQGPQDPQELQCIKIAQAGEDPHGYFLPGQFAFS
- Calcium flux (in words) [6]: failed to do so
- Calcium flux (in words) [7]: induce calcium flux
- Induction of IL-10 mRNA expression [2, 12]: 10 fold
- Induction of TGF-β mRNA expression [2, 12]: twofold
- Chemotactic effect in ChemR23 KO MΦs (in words) [4]: completely ablated
- Effect on cell viability (in words) [8]: not found to affect cell viability adversely

B2: RANTES: CC chemokine, positive control in chemotaxis (25 ng/ml; 3 nM) (protein, UniProt P13501 24-91, looked up)
C-C motif chemokine 5: SPYSSDTTPCCFAYIARPLPRAHIKEYFYTSGKCSNPAVVFVTRKNRQVCANPEKKWVREYINSLEMS
- Migration index [9]: 6 ± 0.59
- Chemotactic effect in ChemR23 KO MΦs (in words) [4]: unaffected
